# Calls of active or inactive are those of the source. The rule behind the calls is not given here.
# Tests used:
# [1] = tested on: RBL-2H3; assay: Inhibition of mast cell degranulation in DNP-HSA antigen sensitized rat RBL-2H3 cells assessed as reduction in beta-hexoaminosidase release at 100 uM preincubated for 5 mins followed by DNP addition and measured after 1 hr by multiplate reader; format: functional, cell-based; settings: time 65.0 min
# Procedure, shortened: (§1)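 RBL-2H3 cells (72×10^3/well) were sensitized overnight with anti-DNP IgE 0.50 µg/ml, then moved to phenol-free DMEM with 1 mg/ml BSA. Cells were preincubated 5 min at 37 °C with 0.1 % DMSO, cromolyn 1 mM or compound 100 μM, then challenged with DNP-HSA 10 ng/ml. After 1 h, supernatant was incubated 1 h with 1.4 mM p-nitrophenyl-N-acetyl-β-D-glucosaminide (citrate pH 4.2), stopped with Trizma pH 9.4, and read at 405 nm.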
# [2] = Induction of H2S release in PBS at pH 7.4 at 100 uM measured after 30 mins by free radical analyzer; format: physicochemical; settings: buffer, pH 7.4, 0.5 h
# Procedure, shortened: (§2)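 An H2S-selective mini-electrode was equilibrated in PBS pH 7.4, and compound was added to 100 μM final (1 % DMSO). Amperometric current was recorded for 30 min, with or without L-cysteine 4 mM added 10 min before. Current was converted to H2S using NaHS calibration (1–10 µM, pH 4.0); mean ± SEM.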
# [3] = Induction of H2S release in PBS at pH 7.4 at 100 uM pretreated with L-Cys for 10 mins followed by compound addition and measured after 30 mins by free radical analyzer; format: physicochemical; settings: buffer, pH 7.4, 0.5 h; procedure, shortened: as §2
# [4] = Solubility of compound in water at 5 mg incubated at 25 degreeC for 6 hrs by UHPLC analysis; format: physicochemical
# Procedure, shortened: (§3)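 Solid compound (5 mg) was shaken in 1 mL water, PBS (pH 7.4, 50 mM) or pepsin-free SGF (pH 1.2) for 6 h at 25 °C. Suspensions were filtered (0.45 μm) and the filtrate quantified by UHPLC, reported in mg/L; triplicate, mean values.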
# [5] = Half life in PBS at pH 7.4 at 100 uM incubated at 37 degreeC up to 24 hrs by UPHLC analysis; format: ADME
# Procedure, shortened: (§4)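 A 10 mM DMSO stock was diluted to 100 μM in PBS (pH 7.4, 50 mM) or pepsin-free SGF (pH 1.2) and held at 37 ± 0.5 °C for 24 h. Timed aliquots were quantified by reverse-phase UHPLC-DAD against calibration curves (1.56–100 ppm), tracking the parent compound plus aminoacetate and corticosteroid metabolites. Pseudo-first-order t1/2 was calculated; n = 3.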
# [6] = tested on: RBL-2H3; assay: Cytotoxicity against rat RBL-2H3 cells assessed as reduction cell viability at 100 uM after 24 hrs by WST assay; format: toxicity, cell-based; settings: rbl-2h3, 24 h
# Procedure, shortened: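 RBL-2H3 cells were grown in MEM with 10 % FBS, 10^4 cells/well, and attached for 24 h. They were then exposed 24 h to 100 μM compound (final) or 0.1 % DMSO. WST-1 (1:10) was added for 60 min at 37 °C and absorbance read at 450 nm. Viability is expressed as % of vehicle; mean ± SEM.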
# [7] = Solubility of compound in simulated gastric fluid at pH 1.2 in absence of pepsin at 5 mg incubated at 25 degreeC for 6 hrs by UHPLC analysis; format: ADME; settings: simulated gastric fluid without pepsin; procedure, shortened: as §3
# [8] = Half life in simulated gastric fluid at pH 1.2 in absence of pepsin at 100 uM incubated at 37 degreeC up to 24 hrs by UPHLC analysis; format: ADME; settings: simulated gastric fluid without pepsin; procedure, shortened: as §4
# [9] = Solubility of compound in PBS at pH 7.4 at 5 mg incubated at 25 degreeC for 6 hrs by UHPLC analysis; format: physicochemical; procedure, shortened: as §3
# [10] = target: Albumin (Bos taurus, UniProt P02769); assay: Stability in 3% bovine serum albumin assessed as parent compound remaining at 200 uM incubated at 37 degreeC for 10 mins by UHPLC analysis; format: ADME; settings: cattle, 3% bovine serum albumin solution, read-out: Stability
# Procedure, shortened: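 A 10 mM DMSO stock was diluted to 200 μM in 3 % BSA in PBS and incubated at 37 ± 0.5 °C for up to 4 h. Timed samples were deproteinized with an equal volume of acetonitrile/0.1 % TFA, centrifuged, filtered and quantified by UHPLC. Results are given as pseudo-first-order t1/2 or % parent remaining at 10 min; n ≥ 3.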
# [11] = tested on: RBL-2H3; assay: Inhibition of mast cell degranulation in DNP-HSA antigen sensitized rat RBL-2H3 cells assessed as reduction in beta-hexoaminosidase release at 1 mM preincubated for 5 mins followed by DNP addition and measured after 1 hr by multiplate reader relative to control; format: functional; settings: RBL-2H3, 1.083 h, time 65 min; procedure, shortened: as §1
# Sequence of Albumin (P02769 whole entry): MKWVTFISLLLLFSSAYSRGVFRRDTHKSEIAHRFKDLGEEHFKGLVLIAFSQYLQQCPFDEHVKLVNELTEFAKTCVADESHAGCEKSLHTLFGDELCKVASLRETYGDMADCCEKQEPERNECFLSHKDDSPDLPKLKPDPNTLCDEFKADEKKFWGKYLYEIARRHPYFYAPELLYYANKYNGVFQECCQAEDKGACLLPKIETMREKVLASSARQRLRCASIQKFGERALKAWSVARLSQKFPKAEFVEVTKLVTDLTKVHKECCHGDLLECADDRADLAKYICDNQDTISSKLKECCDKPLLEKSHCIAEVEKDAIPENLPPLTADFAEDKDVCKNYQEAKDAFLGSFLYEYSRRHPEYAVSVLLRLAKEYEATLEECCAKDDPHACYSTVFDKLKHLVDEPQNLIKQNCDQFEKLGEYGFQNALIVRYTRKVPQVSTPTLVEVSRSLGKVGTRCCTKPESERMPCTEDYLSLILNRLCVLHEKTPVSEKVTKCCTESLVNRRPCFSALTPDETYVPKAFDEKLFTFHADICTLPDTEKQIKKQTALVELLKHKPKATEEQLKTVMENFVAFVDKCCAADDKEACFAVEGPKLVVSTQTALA
Activity [2],Activity [3],solubility at 6 h [4] [µg/mL],half-life at 100 µM [5] [h],solubility at 6 h [7] [µg/mL],half-life at 100 µM [8] [h],solubility at 6 h [9] [µg/mL],"remaining at 10 min, 200 µM [10] [%]",SMILES,inhibition [1],Activity [6],inhibition at 1000 µM [11] [%]
–,–,–,–,–,–,–,–,C[C@@H]1C[C@H]2[C@@H]3CCC4=CC(=O)C=C[C@]4(C)[C@@]3(F)[C@@H](O)C[C@]2(C)[C@@]1(O)C(=O)COC(=O)CN,Active,–,–
~ 2 uM,~ 2 uM,< 0.1,> 24,< 0.1,> 24,< 0.1,23,CCCC1O[C@@H]2C[C@H]3[C@@H]4CCC5=CC(=O)C=C[C@]5(C)[C@H]4[C@@H](O)C[C@]3(C)[C@]2(C(=O)COC(=O)CN=C=S)O1 (some centres undefined),Active,Non-Toxic,–
–,–,–,–,–,–,–,–,O=C(O)c1cc(=O)c2c(OCC(O)COc3cccc4oc(C(=O)O)cc(=O)c34)cccc2o1 [CROMOLYN],–,–,~25
~ 2 uM,~ 2 uM,5.26,0.2,16.1,18,15.9,19,C[C@]12C=CC(=O)C=C1CC[C@@H]1[C@@H]2C(=O)C[C@@]2(C)[C@H]1CC[C@]2(O)C(=O)COC(=O)CN=C=S,Active,Non-Toxic,–

SMILES,Activity [2],Activity [3],solubility at 6 h [4] [µg/mL],half-life at 100 µM [5] [h],solubility at 6 h [7] [µg/mL],half-life at 100 µM [8] [h],solubility at 6 h [9] [µg/mL],"remaining at 10 min, 200 µM [10] [%]",inhibition [1],Activity [6],inhibition at 1000 µM [11] [%]
[Na+].[SH-] [SODIUM HYDROSULFIDE],<= 20 uM,<= 20 uM,–,–,–,–,–,–,–,–,–

# Reference: ChEMBL document CHEMBL5579848, “Isothiocyanate-Corticosteroid Conjugates against asthma: Unity makes strength” (Eur J Med Chem, 2024)
